Test results from ChEMBL document CHEMBL3576833, “Design and Synthesis of Acetylenyl Benzamide Derivatives as Novel Glucokinase Activators for the Treatment of T2DM” (ACS Med Chem Lett, 2015).
Converted amounts (≈) assume the structure as drawn.

How the values were obtained:
[1] = target: T1, Hexokinase-4 (Homo sapiens, UniProt P35557); experiment: Activation of recombinant human pancreatic glucokinase using 10 mM glucose as substrate by G6PDH coupled assay
T1 sequence (P35557 whole entry): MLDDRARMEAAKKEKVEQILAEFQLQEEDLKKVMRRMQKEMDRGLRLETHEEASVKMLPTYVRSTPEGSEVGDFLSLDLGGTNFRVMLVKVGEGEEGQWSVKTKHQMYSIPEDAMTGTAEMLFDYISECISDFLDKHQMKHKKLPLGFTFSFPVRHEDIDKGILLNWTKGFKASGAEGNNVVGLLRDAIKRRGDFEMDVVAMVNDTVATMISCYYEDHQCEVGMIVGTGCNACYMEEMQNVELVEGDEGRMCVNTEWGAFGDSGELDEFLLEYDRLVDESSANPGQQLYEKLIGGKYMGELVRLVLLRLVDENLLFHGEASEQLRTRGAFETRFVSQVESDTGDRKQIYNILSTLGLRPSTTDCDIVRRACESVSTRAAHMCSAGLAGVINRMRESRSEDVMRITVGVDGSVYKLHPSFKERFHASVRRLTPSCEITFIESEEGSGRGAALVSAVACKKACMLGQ
Outline: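 Recombinant human pancreatic glucokinase, with glucose at 10 mM. Activity was read as the increase in GK enzyme activity. EC50, Vmax and S0.5 were derived from this. Values are means of triplicate runs.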

[2] = test system: Mus musculus; experiment: Antidiabetic activity in C57BL/6 mouse assessed as reduction of blood glucose AUC at 50 mg/kg, po administered 30 mins prior to glucose challenge measured over 180 mins by OGTT relative to vehicle-treated control; format: functional; parameters: scale not given: the % may be the effect or the level left
Outline: (§1)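 Oral glucose tolerance test in C57BL/6J mice with oral dosing. Blood glucose was followed after the glucose challenge, and the result was expressed as the % reduction in blood glucose AUC.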

[3] = test system: Mus musculus; experiment: Antidiabetic activity in C57BL/6 mouse assessed as reduction of blood glucose AUC at 30 mg/kg, po administered 30 mins prior to glucose challenge measured over 180 mins by OGTT relative to vehicle-treated control; format: functional; parameters: scale not given: the % may be the effect or the level left; outline: as §1
[4] = Solubility of the compound at pH 7.4; format: physicochemical; conditions: buffer
[5] = Apparent permeability of the compound by PAMPA; format: physicochemical
[6] = Oral bioavailability in ICR mouse at 10 mg/kg; format: ADME, organism-based; conditions: in vivo
[7] = test system: Mus musculus; experiment: Antidiabetic activity in C57BL/6J mouse assessed as blood glucose level at 30 mg/kg, po after 60 mins by fasted glucose tolerance test; format: functional
Outline: (§2)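 Fasted glucose tolerance test in C57BL/6J mice. Animals were fasted and dosed orally, with no glucose challenge. Blood glucose was measured at 60 min.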

[8] = Volume of distribution at steady state in ICR mouse at 3 mg/kg, iv and 10 mg/kg, po; format: ADME, organism-based; conditions: in vivo, read-out: Vdss
[9] = Clearance in ICR mouse at 3 mg/kg, iv and 10 mg/kg, po; format: ADME, organism-based; conditions: in vivo
[10] = test system: Mus musculus; experiment: Toxicity in C57BL/6J mouse assessed as hypoglycemic effect at 30 mg/kg, po after 60 mins; format: organism-based; conditions: in vivo, 1 h; outline: as §2
[11] = Elimination half life in ICR mouse at 3 mg/kg, iv and 10 mg/kg, po; format: ADME, organism-based; conditions: in vivo, read-out: beta t1/2 (converted)

Row | Compound | EC50 [1] [µM] | Activity [2] [%] | further results
1 | COCC#Cc1cc(O[C@@H](C)COC)cc(C(=O)Nc2ccn(C)n2)c1 | 1.87 | – | –
2 | COC[C@H](C)Oc1cc(C#CCN(C)C)cc(C(=O)Nc2ccn(C)n2)c1 | 7.7 | – | –
3 | COC[C@H](C)Oc1cc(C#CCNc2ncccn2)cc(C(=O)Nc2ccn(C)n2)c1 | 0.301 | – | –
4 | COC[C@H](C)Oc1cc(C#Cc2cccc(O)c2)cc(C(=O)Nc2ccn(C)n2)c1 | 0.039 | – | –
5 | COC[C@H](C)Oc1cc(C#Cc2cccc(N(C)C)c2)cc(C(=O)Nc2ccn(C)n2)c1 | 0.037 | 43.7 | –
6 | CCN(CC)c1cccc(C#Cc2cc(O[C@@H](C)COC)cc(C(=O)Nc3ccn(C)n3)c2)c1 | 0.163 | – | –
7 | COCCNc1cccc(C#Cc2cc(O[C@@H](C)COC)cc(C(=O)Nc3ccn(C)n3)c2)c1 | 0.039 | – | Activity [3]: 41%
8 | COC[C@H](C)Oc1cc(C#Cc2cccc(OC(C)C)c2)cc(C(=O)Nc2ccn(C)n2)c1 | 0.053 | – | –
9 | COC[C@H](C)Oc1cc(C#Cc2cccc(OCC#N)c2)cc(C(=O)Nc2ccn(C)n2)c1 | 0.046 | – | –
10 | N[C@@H](CC(=O)N1CCn2c(nnc2C(F)(F)F)C1)Cc1cc(F)c(F)cc1F [SITAGLIPTIN] | – | – | Activity [3]: 22.6%

Continued by falling EC50 [1], values first:

Row | EC50 [1] [µM] | Compound | Activity [2] [%] | further results
11 | 0.034 | COC[C@H](C)Oc1cc(C#Cc2ccc(N)cc2)cc(C(=O)Nc2ccn(C)n2)c1 | 53.5 | –
12 | 0.03 | COC[C@H](C)Oc1cc(C#Cc2ccc3c(c2)OCO3)cc(C(=O)Nc2ccn(C)n2)c1 | – | –
13 | 0.027 | COC[C@H](C)Oc1cc(C#Cc2cccc(N)c2)cc(C(=O)Nc2ccn(C)n2)c1 | 52.1 | solubility [4]: 22.2 µM (≈ 8.98 µg/mL); Papp [5]: 3.43 ×10⁻⁶ cm/s; Activity [3]: 47.4%; bioavailability [6]: 49%; Activity [7]: >55 mg/dL; Vd [8]: 1.44 L/kg; clearance [9]: 43.2 mL/min/kg; Activity [10]: Non-toxic; half-life [11]: 1.1 h
14 | 0.021 | COC[C@H](C)Oc1cc(C#Cc2ccccc2OC)cc(C(=O)Nc2ccn(C)n2)c1 | – | Activity [3]: 49.1%
15 | 0.02 | COC[C@H](C)Oc1cc(C#Cc2cccc(NCCN3CCOCC3)c2)cc(C(=O)Nc2ccn(C)n2)c1 | 47.9 | –
16 | 0.016 | COC[C@H](C)Oc1cc(C#Cc2cccc(OCCN3CCOCC3)c2)cc(C(=O)Nc2ccn(C)n2)c1 | – | –
17 | 0.012 | COC[C@H](C)Oc1cc(C#Cc2ccc3[nH]ccc3c2)cc(C(=O)Nc2ccn(C)n2)c1 | – | –
18 | 0.009 | COC[C@H](C)Oc1cc(C#Cc2cccc(NCCn3ccnc3C)c2)cc(C(=O)Nc2ccn(C)n2)c1 | – | –
19 | 0.007 | COC[C@H](C)Oc1cc(C#Cc2cccc(OCCN3CCCCC3)c2)cc(C(=O)Nc2ccn(C)n2)c1 | 46 | –
20 | 0.006 | COC[C@H](C)Oc1cc(C#CCOC2CCCCO2)cc(C(=O)Nc2ccn(C)n2)c1 (stereo not given in full) | 44.7 | –
21 | 0.006 | COC[C@H](C)Oc1cc(C#Cc2cccc(NCCN(C)C)c2)cc(C(=O)Nc2ccn(C)n2)c1 | – | Activity [3]: 56%
22 | 0.006 | COC[C@H](C)Oc1cc(C#Cc2cccc(NCCN3CCCC3)c2)cc(C(=O)Nc2ccn(C)n2)c1 | 51.4 | –
23 | 0.006 | COC[C@H](C)Oc1cc(C#Cc2cccc(NCCN3CCCCC3)c2)cc(C(=O)Nc2ccn(C)n2)c1 | 54 | –
24 | 0.006 | COC[C@H](C)Oc1cc(C#Cc2cccc(OCCN3CCCC3)c2)cc(C(=O)Nc2ccn(C)n2)c1 | 51.6 | –
